This is an account of results in PubChem BioAssay.

The source made the active and inactive calls.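 How the source made its calls, unless noted: active means viability at or below 10% of carrier control in both of two separate runs; inconclusive means viability at or below 10% in only one of the two runs; inactive means the rest.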

Assay [1] is described as follows: Her2 expression decrease, cell viability multiplex – SKBR3 breast tumor cells, AlphaScreen, ATP viability, primary screen (AID 461;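 active means Her2 level under about 52% in both replicate screens, with viability over 70% of control, limit read from the data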;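 on Her2 level: lower value means less Her2 protein in the cells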;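 on viability: percent of carrier control wells set as 100% viability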). The note with it: SKBR3 Her2 protein level, 18-24 h, measured here: SKBR3 viability, ATP luminescence, at 10 µM. Background: Bead proximity is the source of the signal in Alpha formats.
The target of assay [2] is Receptor tyrosine-protein kinase erbB-2 (Homo sapiens) (UniProt P04626). The assay is described as above. The note with it: 18-24 h, at 10 µM, stronger effect = lower value.
Chain of Receptor tyrosine-protein kinase erbB-2 (Homo sapiens) (P04626 whole entry, looked up): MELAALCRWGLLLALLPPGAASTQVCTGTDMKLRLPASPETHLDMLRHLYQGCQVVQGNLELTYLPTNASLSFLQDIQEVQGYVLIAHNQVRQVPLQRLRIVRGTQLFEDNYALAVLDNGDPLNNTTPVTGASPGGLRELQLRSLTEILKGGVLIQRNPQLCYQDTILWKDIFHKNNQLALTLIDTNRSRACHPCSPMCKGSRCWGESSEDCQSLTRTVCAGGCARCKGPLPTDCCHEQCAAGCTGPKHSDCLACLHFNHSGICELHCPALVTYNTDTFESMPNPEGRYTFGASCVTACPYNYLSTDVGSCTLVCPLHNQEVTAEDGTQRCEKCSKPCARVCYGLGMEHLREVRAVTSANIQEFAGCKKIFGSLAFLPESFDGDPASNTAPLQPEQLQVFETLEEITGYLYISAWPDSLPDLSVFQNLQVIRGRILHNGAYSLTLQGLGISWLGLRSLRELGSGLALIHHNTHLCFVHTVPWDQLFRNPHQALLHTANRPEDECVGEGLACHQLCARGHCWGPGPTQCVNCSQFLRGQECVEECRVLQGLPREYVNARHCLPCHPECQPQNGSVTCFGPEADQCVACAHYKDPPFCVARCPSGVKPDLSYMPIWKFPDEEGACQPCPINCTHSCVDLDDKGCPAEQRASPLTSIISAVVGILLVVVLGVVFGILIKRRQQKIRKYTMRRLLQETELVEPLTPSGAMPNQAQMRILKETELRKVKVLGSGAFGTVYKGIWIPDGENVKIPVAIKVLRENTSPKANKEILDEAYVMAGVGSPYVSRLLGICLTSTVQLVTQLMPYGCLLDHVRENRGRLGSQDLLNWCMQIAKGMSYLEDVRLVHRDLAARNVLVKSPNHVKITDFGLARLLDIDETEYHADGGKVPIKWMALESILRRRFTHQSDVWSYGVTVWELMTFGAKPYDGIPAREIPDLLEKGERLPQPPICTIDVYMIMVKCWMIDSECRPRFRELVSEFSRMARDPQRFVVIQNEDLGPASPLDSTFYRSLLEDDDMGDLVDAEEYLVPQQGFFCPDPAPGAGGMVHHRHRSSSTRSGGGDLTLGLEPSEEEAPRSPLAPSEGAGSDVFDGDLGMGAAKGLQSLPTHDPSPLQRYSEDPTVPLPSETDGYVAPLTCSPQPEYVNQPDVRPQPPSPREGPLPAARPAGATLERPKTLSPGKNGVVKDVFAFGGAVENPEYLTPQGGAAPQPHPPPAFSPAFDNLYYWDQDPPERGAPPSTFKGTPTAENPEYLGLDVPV
Assay [3] is described as follows: reduced viability of SK-BR-3 breast cancer cells – cell-based, 24 h, human, pilot screen (AID 572).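 Further: compound exposure lasted between 18 and 24 h rather than exactly 24 h; 100% = carrier-treated control wells.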 The note with it: SK-BR-3 viability, CellTiter-Glo luminescence, at 10 µM, stronger effect = lower value.
Assay [4] can be described thus: HUVEC growth inhibition – cell-based, human, primary screen (AID 575;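 active means viability at or below 30% in both replicate assays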;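 further: 100% = median of untreated cell wells with 0.1% DMSO on each plate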). The note with it: HUVEC proliferation, CellTiter-Glo luminescence, 72 h; at 10 µM; stronger effect = lower value. In short, it runs like this:
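material = primary HUVEC, no more than 12 passages | input = 1250 cells per well | controls = vehicle and MePR control wells | measured by = CTG luminescence | times = 72 h compound incubation | format = collagen-coated 384-well format | read-out = % viability vs DMSO wells | doses = single 10 µM dose, 0.1% DMSO, from 5x medium stock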

The nature of assay [5]: H69AR cell proliferation blockers – human, duplicate replicates, primary screen (AID 580;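 active means viability at or under a set limit in both replicates, limit being median viability minus 3 SD, cut at about 48% in these data, passing the limit was not always enough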;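 further: 100% = mean luminescence of untreated wells and 0% = no signal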). The note with it: H69AR lung tumor cells viability, ATP luminescence, 72 h; at 10 µM; stronger effect = lower value.
The nature of assay [6]: MRP1 drug-resistance reversers in H69AR cells – cell-based, doxorubicin co-treatment, pilot screen (AID 601;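 active means viability loss from added drug above about 55%, and viability with drug at most 40%, in both replicates, limit read from the data, passing the limit was not always enough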). The note with it: CellTiter-Glo, 72 h, at 10 µM; for differential viability (reversal): stronger effect = higher value.
Assay [7] in a line: yeast transport mutant growth inhibition pilot in 384-well plates, post-Golgi transport modulator project (AID 636; in the data active means inhibition above about 31%). The note with it: absorbance 615 nm, about 18 h, stronger effect = higher value.
Assay [8] can be described thus: growth suppression of yeast trafficking mutant, preliminary HTS, modulators of trafficking downstream of Golgi apparatus project, 1536-format plate, OD 615 nm (AID 637; in the data active means inhibition above about 30%). The note with it: yeast transport mutant growth, absorbance 615 nm, 18 h; stronger effect = higher value.
[9] abbreviates: H69AR cells + 2 uM doxorubicin, measured here: viability with 2 uM doxorubicin, stronger effect = lower value.
Setting [10] is: H69AR cells, compound alone cytotoxicity.

With `CC(C)CNC(=O)c1c(N)n(/N=C/c2ccccn2)c2nc3ccccc3nc12`, the viability in assay [1] is 88.5%; in assay [3], 88.5% (inactive); in assay [4] it was 80.4% (inactive); in assay [5], 83.9% (inactive); in assay [6] (setting [9]) it was 81%; in assay [6] (setting [10]), 83.9%. Besides, in assay [2], the Her2 level was 92.5% (inactive). Moreover, in assay [6] (H69AR cells + 2 uM doxorubicin), the differential viability (reversal) was 2.92% (inactive). Besides, the inhibition in assay [7] is -4.67% (inactive); in assay [8], -1.48% (inactive).

As to `COc1cc2c(cc1OC)C(C)N(C(=O)c1cc3n(n1)C(C(F)(F)F)CC(c1ccco1)N3)CC2` (stereo not given), the viability was 108% in assay [1]; 108% (inactive) in assay [3]; 62% (inactive) in assay [4]; 75% (inactive) in assay [5]; 89.3% in assay [6] (setting [9]); 75% in assay [6] (setting [10]). Besides, the Her2 level in assay [2] is 68.5% (inactive). The differential viability (reversal) in assay [6] (H69AR cells + 2 uM doxorubicin) is -14.3% (inactive). Further, the inhibition was -6% (inactive) in assay [7] and 4.26% (inactive) in assay [8].

Consider `COc1ccc(C(CC(=O)O)NC(=O)c2ccccc2)cc1OC` (stereo not given), for which the viability is 110% in assay [1]; 110% (inactive) in assay [3]; 94.6% (inactive) in assay [4]; 83.6% (inactive) in assay [5]; 90.1% in assay [6] (setting [9]); 83.6% in assay [6] (setting [10]). In addition, the Her2 level in assay [2] was 101% (inactive). Moreover, in assay [6] (H69AR cells + 2 uM doxorubicin), the differential viability (reversal) is -6.46% (inactive). In addition, the inhibition in assay [7] was 0.78% (inactive); in assay [8] it was -6.33% (inactive).

Consider `CS(=O)(=O)N1CCN(CC2CC3C=CC2C3)CC1` (stereo not given), for which the viability was 110% in assay [1]; 110% (inactive) in assay [3]; 111% (inactive) in assay [4]; 101% (inactive) in assay [5]; 91.1% in assay [6] (setting [9]); 101% in assay [6] (setting [10]). Further, in assay [2], the Her2 level was 98% (inactive). Also, in assay [6] (H69AR cells + 2 uM doxorubicin), the differential viability (reversal) is 9.65% (inactive). Moreover, the inhibition in assay [7] is -6.35% (inactive); in assay [8] it was 3.17% (inactive).

Take `Cc1nc2ccc(N3C(=O)CCC3=O)cc2[nH]1`: the viability in assay [1] is 100%; in assay [3] it was 100% (inactive); in assay [4] it was 97.6% (inactive); in assay [5], 103% (inactive); in assay [6] (setting [9]), 95.2%; in assay [6] (setting [10]), 103%. The Her2 level in assay [2] was 101% (inactive). In addition, in assay [6] (H69AR cells + 2 uM doxorubicin), the differential viability (reversal) was 7.96% (inactive). The results for the inhibition in assay [7] and in assay [8] were -5.07% (inactive) and -1.45% (inactive), respectively.

In the case of `CCC(=O)N1CCc2cc(OC)c(OC)cc2C1COc1ccc(C(=O)OC)cc1` (stereo not given), the viability is 94.5% in assay [1]; 94.5% (inactive) in assay [3]; 87.2% (inactive) in assay [4]; 91.5% (inactive) in assay [5]; 93.9% in assay [6] (setting [9]); 91.5% in assay [6] (setting [10]). Besides, the Her2 level in assay [2] is 83% (inactive). Moreover, the differential viability (reversal) in assay [6] (H69AR cells + 2 uM doxorubicin) is -2.33% (inactive). The inhibition is -5.33% (inactive) in assay [7] and 1.61% (inactive) in assay [8].

With `COc1ccc(-n2c(SCC#N)nc3ccccc3c2=O)cc1`, the viability in assay [1] is 77%; in assay [3], 77% (inactive); in assay [4], 93.5% (inactive); in assay [5], 96.4% (inactive); in assay [6] (setting [9]) it was 109%; in assay [6] (setting [10]), 96.4%. Besides, in assay [2], the Her2 level is 106% (inactive). Besides, the differential viability (reversal) in assay [6] (H69AR cells + 2 uM doxorubicin) is -12.8% (inactive). Besides, the inhibition in assay [7] was 5.06% (inactive); in assay [8], 3.28% (inactive).

Turning to `COC(=O)c1ccccc1NC(=O)c1ccc(COc2ccccc2)o1`, the viability was 71.5% in assay [1]; 71.5% (inactive) in assay [3]; 94.6% (inactive) in assay [4]; 98.3% (inactive) in assay [5]; 97.6% in assay [6] (setting [9]); 98.3% in assay [6] (setting [10]). In addition, the Her2 level in assay [2] is 106% (inactive). Moreover, the differential viability (reversal) in assay [6] (H69AR cells + 2 uM doxorubicin) is 0.68% (inactive). For the same molecule, the inhibition in assay [7] is -6.13% (inactive); in assay [8] it was -4.1% (inactive).

On to `O=C(Nc1ccc(O)cc1)C1CCCN1S(=O)(=O)c1ccc(F)cc1` (stereo not given), for which the viability was 97.5% in assay [1]; 97.5% (inactive) in assay [3]; 91.6% (inactive) in assay [4]; 97.3% (inactive) in assay [5]; 94.7% in assay [6] (setting [9]); 97.3% in assay [6] (setting [10]). Moreover, the Her2 level in assay [2] was 92% (inactive). In assay [6] (H69AR cells + 2 uM doxorubicin), the differential viability (reversal) was 2.53% (inactive). In addition, the inhibition in assay [7] is -1.47% (inactive); in assay [8], 1.64% (inactive).

Turning to `CCCCNC(=O)c1c(C)cc(=O)oc1C`, the viability in assay [1] was 102%; in assay [3], 102% (inactive); in assay [4], 98.6% (inactive); in assay [5] it was 107% (inactive); in assay [6] (setting [9]), 92%; in assay [6] (setting [10]) it was 107%. For the same molecule, the Her2 level in assay [2] was 90.5% (inactive). Further, in assay [6] (H69AR cells + 2 uM doxorubicin), the differential viability (reversal) is 14.8% (inactive). Further, the inhibition is -4.53% (inactive) in assay [7] and -1.45% (inactive) in assay [8].

Regarding `COCCCNC(=O)CCc1nc(-c2ccccc2Cl)no1`, the viability in assay [1] is 102%; in assay [3] it was 102% (inactive); in assay [4], 103% (inactive); in assay [5], 93.3% (inactive); in assay [6] (setting [9]), 94.1%; in assay [6] (setting [10]), 93.3%. For the same molecule, in assay [2], the Her2 level was 95% (inactive). Moreover, the differential viability (reversal) in assay [6] (H69AR cells + 2 uM doxorubicin) was -0.855% (inactive). In addition, the figures for the inhibition in assay [7] and in assay [8] were 0.39% (inactive) and 6.39% (inactive), respectively.

For `O=C(CN1CCC(n2nnc3cc(F)ccc32)CC1)Nc1ccc2c(c1)CCC2`, the viability is 93% in assay [1]; 93% (inactive) in assay [3]; 79.5% (inactive) in assay [4]; 86.3% (inactive) in assay [5]; 91.8% in assay [6] (setting [9]); 86.3% in assay [6] (setting [10]). Moreover, the Her2 level in assay [2] is 104% (inactive). For the same molecule, the differential viability (reversal) in assay [6] (H69AR cells + 2 uM doxorubicin) was -5.55% (inactive). For the same molecule, the figures for the inhibition in assay [7] and in assay [8] were -4.59% (inactive) and -3.5% (inactive), respectively.

Consider `CCOc1ccc(C(C)=O)cc1COc1ccc(-n2cnnn2)cc1`, for which the viability is 99% in assay [1]; 99% (inactive) in assay [3]; 111% (inactive) in assay [4]; 77.2% (inactive) in assay [5]; 79.8% in assay [6] (setting [9]); 77.2% in assay [6] (setting [10]). For the same molecule, the Her2 level in assay [2] is 108% (inactive). Besides, in assay [6] (H69AR cells + 2 uM doxorubicin), the differential viability (reversal) is -2.58% (inactive). In addition, the inhibition in assay [7] is -4% (inactive); in assay [8], -8.52% (inactive).

Turning to `CN(C)C(CN1C(=O)C2CC=CCC2C1=O)c1cn(C)c2ccccc12` (stereo not given), the viability was 104% in assay [1]; 104% (inactive) in assay [3]; 89.9% (inactive) in assay [4]; 95.4% (inactive) in assay [5]; 88.7% in assay [6] (setting [9]); 95.4% in assay [6] (setting [10]). Also, the Her2 level in assay [2] was 85.5% (inactive). For the same molecule, in assay [6] (H69AR cells + 2 uM doxorubicin), the differential viability (reversal) is 6.72% (inactive). For the same molecule, the inhibition was -6.71% (inactive) in assay [7] and -1.59% (inactive) in assay [8].

For `CCOc1ccc(OCc2cccc(C(=O)O)c2)cc1`, the viability is 108% in assay [1]; 108% (inactive) in assay [3]; 77.6% (inactive) in assay [4]; 89.6% (inactive) in assay [5]; 79.1% in assay [6] (setting [9]); 89.6% in assay [6] (setting [10]). In addition, in assay [2], the Her2 level is 106% (inactive). Besides, the differential viability (reversal) in assay [6] (H69AR cells + 2 uM doxorubicin) was 10.5% (inactive). For the same molecule, the inhibition in assay [7] is -1.6% (inactive); in assay [8], -3.87% (inactive).

In the case of `Cc1ncc(CSc2nc3ccccc3[nH]2)c(N)n1`, the viability in assay [1] is 104%; in assay [3], 104% (inactive); in assay [4], 115% (inactive); in assay [5], 104% (inactive); in assay [6] (setting [9]) it was 87.5%; in assay [6] (setting [10]) it was 104%. Besides, the Her2 level in assay [2] was 92.5% (inactive). Also, the differential viability (reversal) in assay [6] (H69AR cells + 2 uM doxorubicin) was 16.8% (inactive). Also, the inhibition was -2.03% (inactive) in assay [7] and 1.43% (inactive) in assay [8].

In general, viability refers to a read-out of living cells in per cent, often relative to untreated cells. The term inhibition denotes the change of the read-out against control, counted positive when it falls.
